Data on one compound can be found in ChEMBL document CHEMBL1649438, “Activities of ceftobiprole and other cephalosporins against extracellular and intracellular (THP-1 macrophages and keratinocytes) forms of methicillin-susceptible and methicillin-resistant Staphylococcus aureus” (Antimicrob Agents Chemother, 2009).

The structures appear in SMILES notation. ≈ marks a conversion by molar mass, not a printed value.

Assay [1] has as its system Staphylococcus aureus. As to the kind of experiment: Antimicrobial activity against hospital-acquired vancomycin-intermediate Staphylococcus aureus NRS126 infected in human THP-1 cells assessed as bacterial count per mg of cell protein at low extracellular compound concentration after 24 hrs. Format: functional. Summed up: (§1)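 Human THP-1 macrophage-like cells were infected with S. aureus to a postphagocytosis inoculum of 1.5 × 10^6 to 3.0 × 10^6 CFU/mg cell protein. Cells were then exposed 24 h to increasing extracellular antibiotic concentrations. Response was the log10 CFU change per mg protein from the postphagocytosis inoculum, n = 3. A Hill function was fitted on log-transformed axes. E0 and Emax were extrapolated to infinitely low and high concentrations. Cs was read by graphical interpolation. Concentrations were expressed as multiples of the broth MIC at pH 5.5 or pH 7.4.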

The subject of assay [2] is Staphylococcus aureus. As to the kind of experiment: Antimicrobial activity against methicillin-susceptible Staphylococcus aureus ATCC 11632 infected in human THP-1 cells assessed as bacterial count per mg of cell protein at high extracellular compound concentration after 24 hrs at pH 5.5. Type of assay: functional. Summed up: as §1
For assay [3], the system named is Staphylococcus aureus. As to the kind of experiment: Antimicrobial activity against hospital-acquired vancomycin-intermediate Staphylococcus aureus NRS18 infected in human THP-1 cells assessed as bacterial count per mg of cell protein at low extracellular compound concentration after 24 hrs at pH 7.4. Type of assay: functional. Summed up:
as §1

Assay [4] has as its system Staphylococcus aureus. As to the kind of experiment: Antimicrobial activity against methicillin-susceptible Staphylococcus aureus ATCC 11632 infected in human THP-1 cells assessed as change in bacterial count after 24 hrs. Format: functional, organism-based. As to conditions: ATCC 11632, THP-1, 24 h. The gist of the method: (§2)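 THP-1 macrophages infected as described previously, with a postphagocytosis inoculum of 1.5 × 10⁶ to 3.0 × 10⁶ CFU/mg cell protein. Cells were exposed 24 h to increasing extracellular antibiotic concentrations. Response is the change in log10 CFU/mg protein from the inoculum (n = 3), fitted to a Hill function. E0 and Emax were extrapolated to infinitely low and high concentrations. EC50 and static concentration (graphical interpolation) are expressed as multiples of the broth MIC at pH 5.5 or 7.4.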

Assay [5] concerns Staphylococcus aureus. As to the kind of experiment: Antimicrobial activity against hospital-acquired vancomycin-intermediate Staphylococcus aureus NRS126 infected in human THP-1 cells assessed as change in bacterial count after 24 hrs. Type of assay: functional, organism-based. As to conditions: NRS126, THP-1, 24 h. The gist of the method:
as §2

Assay [6] relates to Staphylococcus aureus. As to the kind of experiment: Antimicrobial activity against methicillin-susceptible Staphylococcus aureus NRS52 infected in human THP-1 cells assessed as bacterial count per mg of cell protein at high extracellular compound concentration after 24 hrs. Format: functional. Summed up: as §2
Assay [7] deals with Staphylococcus aureus. As to the kind of experiment: Antimicrobial activity against Panton-valentine leucocidin-positive community-acquired methicillin-resistant Staphylococcus aureus N4042228 infected in human THP-1 cells assessed as change in bacterial count after 24 hrs at pH 7.4. Format: functional, organism-based. The settings on record: N4042228, THP-1, 24 h. The gist of the method:
(§3)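 THP-1 human macrophages infected with S. aureus (postphagocytosis inoculum 1.5 × 10^6 to 3.0 × 10^6 CFU/mg cell protein), then incubated 24 h with increasing extracellular antibiotic concentrations. Change in log10 CFU/mg cell protein from the postphagocytosis inoculum, n = 3. Hill function fitted on log-transformed data. Low-concentration value (E0) and high-concentration value (Emax) are extrapolated. Where a pH is given, concentrations are expressed as multiples of the broth MIC at that pH.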

Assay [8] deals with Staphylococcus aureus. As to the kind of experiment: Antimicrobial activity against hospital-acquired methicillin-resistant Staphylococcus aureus ATCC 33592 infected in human THP-1 cells assessed as change in bacterial count after 24 hrs at pH 5.5. Format: functional, organism-based. As to conditions: ATCC 33592, THP-1, 24 h. Summed up:
as §2

In assay [9] the test system is Staphylococcus aureus. The assay is described as follows: Antimicrobial activity against methicillin-resistant Staphylococcus aureus ATCC 33591 infected in human keratinocytes assessed as bacterial count per mg of cell protein at low extracellular compound concentration after 24 hrs. Format: functional. The gist of the method: (§4)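 Primary human skin keratinocytes were grown in defined keratinocyte serum-free medium, infected with a postphagocytosis inoculum of 1.5 × 10⁶ to 3.0 × 10⁶ CFU/mg cell protein, then exposed 24 h to increasing extracellular antibiotic concentrations. Change in log10 CFU/mg protein from the inoculum was fitted to a Hill equation with slope 1. E0 and Emax were extrapolated to infinitely low and high concentrations, in total drug mg/liter.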

Assay [10] concerns Staphylococcus aureus. The assay is described as follows: Antimicrobial activity against methicillin-resistant Staphylococcus aureus ATCC 33591 infected in human keratinocytes assessed as change in bacterial count after 24 hrs. The settings on record: ATCC 33591, 24 h. Type of assay: functional, organism-based. The gist of the method: as §4
In assay [11] the test system is Staphylococcus aureus. As to the kind of experiment: Bacteriostatic activity against hospital-acquired vancomycin-intermediate Staphylococcus aureus NRS126 infected in human THP-1 cells assessed as change in bacterial count after 24 hrs at pH 5.5. Format: functional.
Assay [12] deals with Staphylococcus aureus. The assay is described as follows: Antimicrobial activity against hospital-acquired vancomycin-intermediate Staphylococcus aureus NRS18 infected in human THP-1 cells assessed as bacterial count per mg of cell protein at low extracellular compound concentration after 24 hrs at pH 5.5. Format: functional. The gist of the method: as §1
In assay [13] the test system is Staphylococcus aureus. The assay is described as follows: Ratio of MIC for hospital-acquired methicillin-resistant Staphylococcus aureus ATCC 33591 by microdilution method at pH 7.4 to ratio of MIC for hospital-acquired methicillin-resistant Staphylococcus aureus ATCC 33591 by microdilution method at pH 5.5. Type of assay: functional. The gist of the method:
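MICs were determined by broth microdilution at pH 7.4 and pH 5.5. Broth was adjusted before inoculation, and pH was confirmed maintained (±0.1 unit) at the end.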

The subject of assay [14] is Staphylococcus aureus. The assay is described as follows: Antimicrobial activity against Panton-valentine leucocidin-positive community-acquired methicillin-resistant Staphylococcus aureus N4090440 infected in human THP-1 cells assessed as change in bacterial count after 24 hrs. Type of assay: functional, organism-based. As to conditions: N4090440, THP-1, 24 h. Summed up: as §3

Assay [15] concerns Staphylococcus aureus. As to the kind of experiment: Antimicrobial activity against hospital-acquired vancomycin-resistant Staphylococcus aureus VRS1 infected in human THP-1 cells assessed as change in bacterial count after 24 hrs. Type of assay: functional, cell-based. The settings on record: VRS1, THP-1, 24 h. The gist of the method:
as §2

Assay [16] has as its system Staphylococcus aureus. As to the kind of experiment: Antimicrobial activity against methicillin-susceptible Staphylococcus aureus […] infected in human THP-1 cells assessed as bacterial count per mg of cell protein at high extracellular compound concentration after 24 hrs at pH 7.4. Format: functional. The gist of the method: as §1
The subject of assay [17] is Staphylococcus aureus. As to the kind of experiment: Bacteriostatic activity against methicillin-susceptible Staphylococcus aureus […] infected in human THP-1 cells assessed as change in bacterial count after 24 hrs at pH 7.4. Format: functional. The gist of the method:
as §1

Assay [18] has as its system Staphylococcus aureus. The assay is described as follows: Antimicrobial activity against hospital-acquired methicillin-resistant Staphylococcus aureus ATCC 33591 infected in human THP-1 cells assessed as bacterial count per mg of cell protein at low extracellular compound concentration after 24 hrs. Format: functional. The gist of the method:
as §2

In assay [19] the test system is Staphylococcus aureus. The assay is described as follows: Bacteriostatic activity against hospital-acquired vancomycin-intermediate Staphylococcus aureus NRS126 infected in human THP-1 cells assessed as change in bacterial count after 24 hrs at pH 7.4. Format: functional. Summed up:
as §2

Assay [20] concerns Staphylococcus aureus. The assay is described as follows: Antimicrobial activity against methicillin-susceptible Staphylococcus aureus ATCC 25923 infected in human keratinocytes assessed as bacterial count per mg of cell protein at high extracellular compound concentration after 24 hrs. Type of assay: functional. The gist of the method:
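Primary human skin keratinocytes were grown in defined keratinocyte serum-free medium and infected with S. aureus to 1.5 × 10^6 to 3.0 × 10^6 CFU/mg cell protein. Cells were exposed 24 h to increasing extracellular concentrations. Response was the log10 CFU change from the postphagocytosis inoculum, fitted by a Hill equation with slope 1. Cs is the concentration giving CFU equal to the original inoculum, found by graphical interpolation.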

Assay [21] concerns Staphylococcus aureus. As to the kind of experiment: Antimicrobial activity against hospital-acquired vancomycin-intermediate Staphylococcus aureus NRS18 infected in human THP-1 cells assessed as bacterial count per mg of cell protein at low extracellular compound concentration after 24 hrs. Format: functional. The gist of the method: as §1

As for `Nc1nc(/C(=N/O)C(=O)N[C@@H]2C(=O)N3C(C(=O)O)=C(/C=C4\CCN([C@@H]5CCNC5)C4=O)CS[C@H]23)ns1` [CEFTOBIPROLE], the log10cfu is listed as 3.02 in the assay with Staphylococcus aureus [1]; 1.04 with Staphylococcus aureus [2]; 2.6 with Staphylococcus aureus [3]; -1.01 with Staphylococcus aureus [6]; 2.04 in the assay with Staphylococcus aureus [9]; 2.63 in the assay with Staphylococcus aureus [12]. The log10cfu in the assay with Staphylococcus aureus [16] was -1.04; in the assay with Staphylococcus aureus [18] it was 2.47; with Staphylococcus aureus [20], -0.94; in the assay with Staphylococcus aureus [21], 2.83. Besides, the EC50 in the assay with Staphylococcus aureus [4] worked out at 0.205 µg/mL (≈ 0.383 µM); in the assay on Staphylococcus aureus [5] it was 0.23 µg/mL (≈ 0.43 µM); in the assay on Staphylococcus aureus [7], 0.33 ×MIC; in the assay with Staphylococcus aureus [8], 0.77 ×MIC; in the assay on Staphylococcus aureus [10], 1.08 µg/mL (≈ 2.02 µM); with Staphylococcus aureus [14] it was 0.08 µg/mL (≈ 0.15 µM). The EC50 with Staphylococcus aureus [15] was 0.25 µg/mL (≈ 0.468 µM). Also, the Activity with Staphylococcus aureus [11] is 1.97 multiples of MIC; in the assay on Staphylococcus aureus [17] it was 0.6 × MIC; with Staphylococcus aureus [19] it was 0.74 ×MIC. In addition, the “fold change (FC)” value in the assay on Staphylococcus aureus [13] was found to be 4.
